≈ marks a conversion by molar mass, not a printed value.
Assays:
[1] = system: Mycobacterium tuberculosis; experiment: Antibacterial activity against Mycobacterium tuberculosis H37Rv ATCC 27294T assessed as rifampin MIC at 0.25 ug/ml after 7 days by microdilution checkerboard assay; assay type: functional; details: 168 h
How it was run: (§1)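 Two-dimensional checkerboard in H37Rv at 10^5 CFU/ml in MB7H9/OADC. Partner drug (amikacin, EtBr, isoniazid, ofloxacin or rifampin) two-fold serially diluted across columns 3-11. Test compound two-fold serially diluted down rows 2-6. Plates incubated 7 days at 37 °C, then MTT added overnight. […] Run in triplicate.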

[2] = system: Mycobacterium tuberculosis; experiment: Antibacterial activity against Mycobacterium tuberculosis H37Rv ATCC 27294T assessed as amikacin MIC at 0.25 ug/ml after 7 days by microdilution checkerboard assay; assay type: functional; details: 168 h; how it was run: as §1
[3] = system: Mycobacterium tuberculosis; experiment: Antibacterial activity against Mycobacterium tuberculosis H37Rv ATCC 27294T assessed as ofloxacin MIC at 8 ug/ml after 7 days by microdilution checkerboard assay; assay type: functional; details: 168 h; how it was run: as §1
[4] = system: Mycobacterium tuberculosis; experiment: Antibacterial activity against Mycobacterium tuberculosis H37Rv ATCC 27294T assessed as ofloxacin MIC at 4 ug/ml after 7 days by microdilution checkerboard assay; assay type: functional; details: 168 h; how it was run: as §1
[5] = system: Mycobacterium tuberculosis; experiment: Antibacterial activity against Mycobacterium tuberculosis H37Rv ATCC 27294T assessed as amikacin MIC at 2 ug/ml after 7 days by microdilution checkerboard assay; assay type: functional; details: 168 h; how it was run: as §1
[6] = system: Mycobacterium tuberculosis; experiment: Antibacterial activity against Mycobacterium tuberculosis H37Rv ATCC 27294T assessed as isoniazid MIC at 2 ug/ml after 7 days by microdilution checkerboard assay; assay type: functional; details: 168 h; how it was run: as §1
[7] = system: Mycolicibacterium smegmatis; experiment: Anti-tubercular activity against Mycobacterium smegmatis MC2 155 ATCC 700084 after 3 days by microdilution method; assay type: functional; details: MC2 155 ATCC 700084, 72 h
How it was run: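 M. smegmatis mc2155 grown in MB7H9 + 10% OADC at 37 °C with shaking to OD600 0.8. Inoculum set to 0.5 McFarland, diluted 1:100, and mixed 1:1 with two-fold serial dilutions in MB7H9. Plates incubated 3 days at 37 °C with growth and sterility controls. MIC taken as the lowest concentration with no visible growth.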

[8] = system: Mycobacterium tuberculosis; experiment: Antibacterial activity against Mycobacterium tuberculosis H37Rv ATCC 27294T assessed as ethidium bromide MIC at 4 ug/ml after 7 days by microdilution checkerboard assay; assay type: functional; details: 168 h; how it was run: as §1
[9] = system: Mycobacterium tuberculosis; experiment: Antibacterial activity against Mycobacterium tuberculosis H37Rv ATCC 27294T assessed as rifampin MIC at 0.5 ug/ml after 7 days by microdilution checkerboard assay; assay type: functional; details: 168 h
How it was run: (§2)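 M. tuberculosis H37Rv grown in MB7H9 + 10% OADC at 37 °C to OD600 0.8; plates inoculated at 10^5 CFU/ml. Rifampicin two-fold serially diluted across columns, test compound two-fold diluted down rows (two-dimensional checkerboard). Sealed, 37 °C for seven days, then MTT added and incubated overnight. MIC read as no colour change. Triplicate.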

[10] = system: Mycobacterium tuberculosis; experiment: Antibacterial activity against Mycobacterium tuberculosis H37Rv ATCC 27294T assessed as ofloxacin MIC at 0.5 ug/ml after 7 days by microdilution checkerboard assay; assay type: functional; details: 168 h; how it was run: as §1
[11] = system: Mycobacterium tuberculosis; experiment: Antibacterial activity against Mycobacterium tuberculosis H37Rv ATCC 27294T assessed as rifampin MIC at 2 ug/ml after 7 days by microdilution checkerboard assay; assay type: functional; details: 168 h; how it was run: as §2
[12] = system: Mycobacterium tuberculosis; experiment: Antibacterial activity against Mycobacterium tuberculosis H37Rv ATCC 27294T assessed as isoniazid MIC at 0.5 ug/ml after 7 days by microdilution checkerboard assay; assay type: functional; details: 168 h; how it was run: as §1
[13] = system: Mycobacterium tuberculosis; experiment: Antibacterial activity against Mycobacterium tuberculosis H37Rv ATCC 27294T assessed as isoniazid MIC at 16 ug/ml after 7 days by microdilution checkerboard assay; assay type: functional; details: 168 h; how it was run: as §1
[14] = system: Mycobacterium tuberculosis; experiment: Antibacterial activity against Mycobacterium tuberculosis H37Rv ATCC 27294T assessed as ethidium bromide MIC at 0.5 ug/ml after 7 days by microdilution checkerboard assay; assay type: functional; details: 168 h; how it was run: as §1
[15] = system: Mycobacterium tuberculosis; experiment: Antibacterial activity against Mycobacterium tuberculosis H37Rv ATCC 27294T assessed as ethidium bromide MIC at 16 ug/ml after 7 days by microdilution checkerboard assay; assay type: functional; details: 168 h; how it was run: as §1
[16] = system: Mycobacterium tuberculosis; experiment: Antibacterial activity against Mycobacterium tuberculosis H37Rv ATCC 27294T assessed as isoniazid MIC at 0.25 ug/ml after 7 days by microdilution checkerboard assay; assay type: functional; details: 168 h; how it was run: as §1
[17] = system: Mycobacterium tuberculosis; experiment: Antibacterial activity against Mycobacterium tuberculosis H37Rv ATCC 27294T assessed as isoniazid MIC at 1 ug/ml after 7 days by microdilution checkerboard assay; assay type: functional; details: 168 h; how it was run: as §1
[18] = system: Mycobacterium tuberculosis; experiment: Antibacterial activity against Mycobacterium tuberculosis H37Rv ATCC 27294T assessed as ofloxacin MIC at 0.25 ug/ml after 7 days by microdilution checkerboard assay; assay type: functional; details: 168 h; how it was run: as §1
[19] = system: Mycobacterium tuberculosis; experiment: Antibacterial activity against Mycobacterium tuberculosis H37Rv ATCC 27294T assessed as amikacin MIC at 16 ug/ml after 7 days by microdilution checkerboard assay; assay type: functional; details: 168 h; how it was run: as §1
[20] = system: Mycobacterium tuberculosis; experiment: Antibacterial activity against Mycobacterium tuberculosis H37Rv ATCC 27294T assessed as rifampin MIC at 1 ug/ml after 7 days by microdilution checkerboard assay; assay type: functional; details: 168 h; how it was run: as §2
[21] = system: Mycobacterium tuberculosis; experiment: Antibacterial activity against Mycobacterium tuberculosis H37Rv ATCC 27294T assessed as amikacin MIC at 1 ug/ml after 7 days by microdilution checkerboard assay; assay type: functional; details: 168 h; how it was run: as §1
[22] = system: Mycobacterium tuberculosis; experiment: Anti-tubercular activity against Mycobacterium tuberculosis H37Rv ATCC 27294T after 7 days by mircodilution method; assay type: functional; details: 168 h
How it was run: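 H37Rv grown static in MB7H9 + 10% OADC at 37 °C to OD600 0.8, then diluted to about 10^5 cells/ml. Mixed 1:1 with two-fold serial dilutions in MB7H9/OADC and incubated 7 days at 37 °C. MTT added to final 2.5% and plates incubated overnight. MIC is the lowest concentration with no colour change. Run in triplicate.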

[23] = system: Mycobacterium tuberculosis; experiment: Antibacterial activity against Mycobacterium tuberculosis H37Rv ATCC 27294T assessed as amikacin MIC at 8 ug/ml after 7 days by microdilution checkerboard assay; assay type: functional; details: 168 h; how it was run: as §1
[24] = system: Mycobacterium tuberculosis; experiment: Antibacterial activity against Mycobacterium tuberculosis H37Rv ATCC 27294T assessed as amikacin MIC at 4 ug/ml after 7 days by microdilution checkerboard assay; assay type: functional; details: 168 h; how it was run: as §1
[25] = system: Mycobacterium tuberculosis; experiment: Antibacterial activity against Mycobacterium tuberculosis H37Rv ATCC 27294T assessed as ofloxacin MIC at 1 ug/ml after 7 days by microdilution checkerboard assay; assay type: functional; details: 168 h; how it was run: as §1
[26] = system: Mycobacterium tuberculosis; experiment: Antibacterial activity against Mycobacterium tuberculosis H37Rv ATCC 27294T assessed as ofloxacin MIC at 2 ug/ml after 7 days by microdilution checkerboard assay; assay type: functional; details: 168 h; how it was run: as §1
[27] = system: Mycobacterium tuberculosis; experiment: Antibacterial activity against Mycobacterium tuberculosis H37Rv ATCC 27294T assessed as rifampin MIC at 8 ug/ml after 7 days by microdilution checkerboard assay; assay type: functional; details: 168 h; how it was run: as §2
[28] = system: Mycobacterium tuberculosis; experiment: Antibacterial activity against Mycobacterium tuberculosis H37Rv ATCC 27294T assessed as isoniazid MIC at 8 ug/ml after 7 days by microdilution checkerboard assay; assay type: functional; details: 168 h; how it was run: as §1
[29] = system: Mycobacterium tuberculosis; experiment: Antibacterial activity against Mycobacterium tuberculosis H37Rv ATCC 27294T assessed as ethidium bromide MIC at 0.25 ug/ml after 7 days by microdilution checkerboard assay; assay type: functional; details: 168 h; how it was run: as §1
[30] = system: Mycobacterium tuberculosis; experiment: Antibacterial activity against Mycobacterium tuberculosis H37Rv ATCC 27294T assessed as ethidium bromide MIC at 8 ug/ml after 7 days by microdilution checkerboard assay; assay type: functional; details: 168 h; how it was run: as §1
[31] = Cytotoxicity against human MDM assessed as cell viability after 3 days by Alamar blue dye-based fluorocytometric analysis relative to control; details: 72 h
[32] = system: Mycobacterium tuberculosis; experiment: Antibacterial activity against Mycobacterium tuberculosis H37Rv ATCC 27294T assessed as amikacin MIC at 0.5 ug/ml after 7 days by microdilution checkerboard assay; assay type: functional; details: 168 h; how it was run: as §1
[33] = system: Mycobacterium tuberculosis; experiment: Antibacterial activity against Mycobacterium tuberculosis H37Rv ATCC 27294T assessed as ethidium bromide MIC at 2 ug/ml after 7 days by microdilution checkerboard assay; assay type: functional; details: 168 h; how it was run: as §1
[34] = system: Mycobacterium tuberculosis; experiment: Antibacterial activity against Mycobacterium tuberculosis H37Rv ATCC 27294T assessed as ethidium bromide MIC at 1 ug/ml after 7 days by microdilution checkerboard assay; assay type: functional; details: 168 h; how it was run: as §1
[35] = system: Mycobacterium tuberculosis; experiment: Antibacterial activity against Mycobacterium tuberculosis H37Rv ATCC 27294T assessed as rifampin MIC at 4 ug/ml after 7 days by microdilution checkerboard assay; assay type: functional; details: 168 h; how it was run: as §2
[36] = system: Mycobacterium tuberculosis; experiment: Antibacterial activity against Mycobacterium tuberculosis H37Rv ATCC 27294T assessed as rifampin MIC at 16 ug/ml after 7 days by microdilution checkerboard assay; assay type: functional; details: 168 h; how it was run: as §2
[37] = system: Mycobacterium tuberculosis; experiment: Antibacterial activity against Mycobacterium tuberculosis H37Rv ATCC 27294T assessed as ofloxacin MIC at 16 ug/ml after 7 days by microdilution checkerboard assay; assay type: functional; details: 168 h; how it was run: as §1
[38] = system: Mycobacterium tuberculosis; experiment: Antibacterial activity against Mycobacterium tuberculosis H37Rv ATCC 27294T assessed as isoniazid MIC at 4 ug/ml after 7 days by microdilution checkerboard; assay type: functional; details: 168 h; how it was run: as §1

SMILES: CCSc1nnc(COc2ccccc2C2=NOC(c3ccc(Cl)cc3Cl)C2)n1NC(C)=O (stereo not drawn)
- MIC [1]: 1 µg/mL
- MIC [2]: 1 µg/mL
- MIC [3]: 1 µg/mL
- MIC [4]: 1 µg/mL
- MIC [5]: 1 µg/mL
- MIC [6]: 0.1 µg/mL
- MIC [7]: 2 µg/mL (≈ 3.95 µM)
- MIC [8]: 6.25 µg/mL
- MIC [9]: 0.5 µg/mL
- MIC [10]: 1 µg/mL
- MIC [11]: 0.25 µg/mL
- MIC [12]: 0.1 µg/mL
- MIC [13]: 0.00156 µg/mL
- MIC [14]: 12.5 µg/mL
- MIC [15]: 0.39 µg/mL
- MIC [16]: 0.1 µg/mL
- MIC [17]: 0.1 µg/mL
- MIC [18]: 2 µg/mL
- MIC [19]: 0.0312 µg/mL
- MIC [20]: 0.5 µg/mL
- MIC [21]: 1 µg/mL
- MIC [22]: 8 µg/mL (≈ 15.8 µM)
- MIC [23]: 0.25 µg/mL
- MIC [24]: 1 µg/mL
- MIC [25]: 1 µg/mL
- MIC [26]: 1 µg/mL
- MIC [27]: 0.0312 µg/mL
- MIC [28]: 0.025 µg/mL
- MIC [29]: 12.5 µg/mL
- MIC [30]: 1.56 µg/mL
- IC50 [31]: 9.7 µg/mL (≈ 19.2 µM)
- MIC [32]: 1 µg/mL
- MIC [33]: 12.5 µg/mL
- MIC [34]: 12.5 µg/mL
- MIC [35]: 0.125 µg/mL
- MIC [36]: 0.0156 µg/mL
- MIC [37]: 0.0312 µg/mL
- MIC [38]: 0.1 µg/mL

— ChEMBL document CHEMBL3758168, “Hybrid triazoles: Design and synthesis as potential dual inhibitor of growth and efflux inhibition in tuberculosis” (Eur J Med Chem, 2016)
